PKA-R2B activ: PKA-R2B complex activation; P22694+P31323; activation, % at 11.4 µM; 340,000 tested, 0.079% active; AID 504700; PKA-R2B holoenzyme dissociation, Cy5-IP20 fluorescence polarization; R2B truncated from residue 108, S112A mutant; 0% DMSO only, 100% 113 µM cGMP;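 active means activation above a cutoff set at the mean over all compounds plus 3 SD, cut at about 18% in these data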;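 further: higher means more holoenzyme dissociation and a rise in polarization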
Target sequence (P31323 whole entry, looked up, other chains not shown, the tested form may be a part): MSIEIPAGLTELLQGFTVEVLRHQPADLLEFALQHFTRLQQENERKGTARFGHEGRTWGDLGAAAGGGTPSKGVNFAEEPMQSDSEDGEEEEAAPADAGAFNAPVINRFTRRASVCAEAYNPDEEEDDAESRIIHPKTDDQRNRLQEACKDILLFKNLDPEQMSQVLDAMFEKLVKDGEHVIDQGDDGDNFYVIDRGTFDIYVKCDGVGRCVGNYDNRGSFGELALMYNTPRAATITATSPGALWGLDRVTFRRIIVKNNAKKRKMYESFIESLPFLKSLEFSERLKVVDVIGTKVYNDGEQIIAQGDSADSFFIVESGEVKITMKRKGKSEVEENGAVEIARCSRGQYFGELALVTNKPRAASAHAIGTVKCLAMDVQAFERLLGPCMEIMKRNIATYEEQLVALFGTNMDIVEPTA
SR-BI HDL uptake: blocks mouse SR-BI lipid uptake from DiI-HDL | ldlA[mSR-BI] CHO cells, DiI-HDL uptake fluorescence, 3 h | AID 488896 | 320,000 tested, 0.96% active | inhibition, % at 12.5 µM | Q61009;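 active means mean replicate inhibition of at least 70% and a set share of replicates each scoring 70 or more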
dFosB act-1: enhances mouse delta FosB homodimer DNA binding. P13346. purified delta FosB, TAMRA-CDK5 oligo fluorescence polarization; percent of positive-control signal above neutral wells. activation, % at 25 µM. 340,000 tested, 0.99% active. AID 493131;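 active means mean activation above about 17%, with every replicate also reaching it, limit read from the data, passing the limit was not always enough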
CDK5 inh: CDK5/p35 (human) kinase inhibition | Q00535+Q15078 | Recombinant CDK5/p35, ADP-Glo luminescence, 60 min | inhibition, % at 10 µM | 330,000 tested, 0.01% active;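 active means highest replicate inhibition of at least 50% and at least 75% of replicates reaching 50%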
PKA-R1A activ: activators of PKA-R1A complex | 340,000 tested, 0.083% active | PKA-R1A dissociation, Cy5-IP20 fluorescence polarization; scaled: DMSO 0%, 113 µM cGMP 100% | activation, % at 11.4 µM | P00514+P68181;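 active means percent activation above the mean of all tested compounds plus 3 SD, cut at about 19% in these data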;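 further: higher means more PKAc released from R1A so a rise in polarization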
SR-BI DiI-HDL act: SR-BI HDL lipid transfer activation; CHO ldlA[mSR-BI] cells, DiI-HDL uptake fluorescence, 3 h; 100 = double the neutral-control signal; activation, % at 12.5 µM; 320,000 tested, 0.096% active; AID 504775;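 active means mean replicate activation of at least 60% and every replicate at or above 60%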
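Assay system: LDL receptor-deficient CHO ldlA cells overexpressing murine SR-BI / Medium: BSA-supplemented, HEPES-buffered Ham's F12, pH 7.4 / Probe or stimulus: DiI-labelled HDL at 10 µg/mL final / Timing: compound with DiI-HDL co-incubation, 3 h at 37 °C / Technique: bottom-read cell fluorescence after medium removal, ex 550/em 595 nm / Measure: HDL uptake via cellular fluorescence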
dFosB act-2: enhances mouse delta FosB homodimer binding to DNA | shares compounds with dFosB act-1 | purified delta FosB, TAMRA-CDK5 oligo fluorescence polarization; normalised: neutral wells 0, positive control 100 | activation, % at 24.9 µM | 2,400 tested, under 10 active | AID 588690;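 active means highest replicate activation at or above 34% and every replicate reaching that threshold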;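 further: higher polarization means more probe DNA bound by delta FosB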
Hits are given with their value; 0 = inactive; - = no result shown. The list is not random: actives were taken first. Their share in the collection is about 2.1%.

SMILES	PKA-R2B activ	SR-BI HDL uptake	dFosB act-1	CDK5 inh	PKA-R1A activ	SR-BI DiI-HDL act	dFosB act-2
COc1ccc(CN(C2CC2)S(=O)(=O)c2ccccc2Br)cc1	0	0	0	0	0	0	-
COC(=O)c1cc(NC(=O)C2CC(=O)NC(=NCc3ccc(OC)cc3)S2)cc(C(=O)OC)c1 (configuration not stated)	0	0	37.1	0	0	0	0
CC(C)C[C@H]1CN([C@@H](CC(C)C)CN2CCCC2CN2C(=S)NC[C@@H]2Cc2ccc(O)cc2)C(=S)N1CCc1ccccc1 (some centres not stated)	0	0	25	0	0	0	0
CCOc1ccc(CNS(=O)(=O)c2cccs2)cc1OCC	0	0	0	0	0	0	-
O=C(c1cc(-c2cccc(Cl)c2)on1)N1CCN(c2ccc(F)cc2)CC1	0	0	21.0	0	0	0	0
NC(=O)c1ccc(NC(=O)COC(=O)CCN2C(=O)c3ccccc3C2=O)cc1	0	0	0	0	0	0	-
COc1cc(OC)cc(C(=O)Nc2cccc(-c3ccc(N4CCOCC4)nn3)c2)c1	0	0	20.3	0	0	0	0
Cc1ccc(/C=N/Nc2cc(C)nc(N3CCOCC3)n2)cc1	0	0	0	0	0	0	-
O=C(NCCc1ccc(Cl)cc1)C1CCC(CNc2nc(=S)[nH]c3ccccc23)CC1 (configuration not stated)	0	0	72	0	0	0	0
CCOc1ccc(-n2nnc3c(=O)n(CC(=O)NCc4ccco4)cnc32)cc1	0	0	22	0	0	0	0
Cc1ccc(NC(=O)CSc2nc3nc(C)c(Br)cc3[nH]2)cc1F	0	0	57	0	0	0	0
Cc1ccc(NS(=O)(=O)c2ccc(C(=O)OCC(=O)Nc3cc(C)on3)cc2)cc1	0	0	0	0	0	0	-
O=C(N/N=C\c1ccc(CNS(=O)(=O)c2ccccc2)o1)C(=O)Nc1ccc(F)cc1	0	0	37.8	0	0	0	0
Cc1cccc(C(=O)OCC(=O)c2c(C)[nH]c3ccccc23)c1O	0	0	27.8	0	0	0	0
O=C(CSc1nc2ccccc2c(=O)n1Cc1ccc(F)cc1)NCc1cccs1	0	0	35	0	0	0	0
COC(=O)c1cn(NC(=O)COc2ccc(Cl)cc2)c(=O)c2ccccc12	0	0	32	0	0	0	0
Cc1cc(NC(=O)c2ccc3c(c2)C(=O)N(C2CCCCC2)C3=O)no1	0	0	0	0	0	0	-
CCOc1ccc(C(=O)COC(=O)Cn2cnc3c2c(=O)n(C)c(=O)n3C)cc1	0	0	0	0	0	0	-
COc1ccc(-c2nnn(CC(=O)Nc3sc4c(c3C#N)CCCC4)n2)cc1	0	0	26	0	0	0	0
CCCCc1ccc(NC(=S)NCc2cccc(OC)c2)cc1	0	0	0	0	0	0	-
N#Cc1c(NC(=O)COC(=O)c2ccc(O)cc2O)sc2c1CCC2	0	0	38.9	0	0	0	0
COc1cccc2c1cc1c(=O)n(CC(=O)N3CCC(C)CC3)nc(C)n12	0	0	0	0	0	0	-
Cc1ccc(NC(=O)CSc2nncn2-c2ccccn2)cc1Cl	0	0	26	0	0	0	0
O=C(NCc1ccccc1Cl)C1CCC(CNc2nc(=S)[nH]c3ccccc23)CC1 (configuration not stated)	0	0	71	0	0	0	0
CN1C[C@@H]2[C@@H]3C(=O)N(C)C(=O)[C@@H]3[C@](C)(C1=O)N2C(=O)c1ccccc1	0	0	0	0	0	0	-
CC(=O)c1ccc(NS(=O)(=O)c2ccc(N/C=C/C(=O)c3ccc(F)cc3)cc2)cc1	0	-	44	0	0	-	0
Cc1nc(N2CCOCC2)nc(N2CCC(C)CC2)c1[N+](=O)[O-]	0	0	0	0	0	0	-
Nc1ccc(S(=O)(=O)NCC(=O)OCCOc2ccccc2)cc1[N+](=O)[O-]	0	0	0	0	0	0	-
